Legend:
[1] = Half life in PBS at 1 uM by LC-MS/MS analysis; assay type: physicochemical
How it was run: (§1)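 Samples were incubated in phosphate buffer or human plasma and analysed by LC-MS/MS in product ion scan mode. Analyte concentration was monitored over incubation time. The slope of ln(concentration) versus time gave the first-order degradation rate constant k, and t1/2 was calculated from k. Ketoprofen ethyl ester served as a reference to confirm that the plasma batch was enzymatically active.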

[2] = Half life in human plasma at 1 uM by LC-MS/MS analysis; assay type: ADME, cell-free; how it was run: as §1
[3] = Drug degradation in human plasma at 1 uM measured upto 120 mins by LC-MS/MS analysis; assay type: ADME, cell-free; settings: 2 h; how it was run: as §1
[4] = biological target: T1, ATP-dependent translocase ABCB1 (Homo sapiens, UniProt P08183); assay: Inhibition of P-gp in human K562/DOX cells assessed as drug level causing 50% increase in nuclear pirarubicin concentration incubated for 30 mins by spectroflurometry; assay type: cell-based; settings: read-out: I0.5
T1 sequence (P08183 whole entry): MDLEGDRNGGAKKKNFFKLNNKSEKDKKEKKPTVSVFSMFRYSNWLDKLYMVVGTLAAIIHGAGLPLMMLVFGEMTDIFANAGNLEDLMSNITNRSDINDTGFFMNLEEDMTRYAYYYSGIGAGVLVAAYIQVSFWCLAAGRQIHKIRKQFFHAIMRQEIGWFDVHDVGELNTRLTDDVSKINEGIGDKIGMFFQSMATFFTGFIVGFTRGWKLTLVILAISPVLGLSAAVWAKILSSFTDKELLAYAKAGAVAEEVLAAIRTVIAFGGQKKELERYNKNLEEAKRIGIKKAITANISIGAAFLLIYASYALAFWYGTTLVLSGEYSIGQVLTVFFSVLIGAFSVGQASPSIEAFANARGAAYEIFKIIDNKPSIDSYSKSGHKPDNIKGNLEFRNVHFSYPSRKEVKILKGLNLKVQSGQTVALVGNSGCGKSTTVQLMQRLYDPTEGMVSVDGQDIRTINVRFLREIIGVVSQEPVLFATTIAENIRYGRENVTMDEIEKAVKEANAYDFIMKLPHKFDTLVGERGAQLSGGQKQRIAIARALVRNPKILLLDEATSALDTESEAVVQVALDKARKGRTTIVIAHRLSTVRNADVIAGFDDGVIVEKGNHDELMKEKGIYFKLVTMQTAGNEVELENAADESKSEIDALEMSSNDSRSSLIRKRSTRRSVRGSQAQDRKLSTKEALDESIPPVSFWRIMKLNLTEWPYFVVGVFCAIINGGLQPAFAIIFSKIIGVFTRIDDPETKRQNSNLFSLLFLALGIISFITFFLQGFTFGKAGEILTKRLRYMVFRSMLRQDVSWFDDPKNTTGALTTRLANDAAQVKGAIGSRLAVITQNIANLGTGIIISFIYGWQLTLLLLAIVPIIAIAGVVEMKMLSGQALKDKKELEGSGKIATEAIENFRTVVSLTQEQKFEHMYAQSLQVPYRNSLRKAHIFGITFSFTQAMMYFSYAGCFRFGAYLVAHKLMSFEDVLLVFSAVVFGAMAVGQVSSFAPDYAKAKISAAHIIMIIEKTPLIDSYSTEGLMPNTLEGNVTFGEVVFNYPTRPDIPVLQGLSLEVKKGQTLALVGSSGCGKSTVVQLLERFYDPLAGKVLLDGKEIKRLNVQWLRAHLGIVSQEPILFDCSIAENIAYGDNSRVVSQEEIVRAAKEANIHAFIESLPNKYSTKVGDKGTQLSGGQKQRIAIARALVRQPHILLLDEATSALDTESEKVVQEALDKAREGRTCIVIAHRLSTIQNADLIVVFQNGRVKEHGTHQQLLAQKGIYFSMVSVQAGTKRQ
How it was run: (§2)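 Pirarubicin uptake into nuclei was measured in P-gp-overexpressing, doxorubicin-resistant K562/DOX cells. [I]0.5 is the modulator concentration giving a half-maximal increase (α = 0.5) in nuclear pirarubicin concentration. αmax is the maximum increase obtainable in resistant cells. Mean ± SE of three independent experiments.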

[5] = biological target: T1, ATP-dependent translocase ABCB1; assay: Inhibition of P-gp in human K562/DOX cells assessed as drug level causing maximum increase in nuclear pirarubicin concentration incubated for 30 mins by spectroflurometry relative to control; assay type: cell-based; settings: 0.5 h; how it was run: as §2
[6] = biological target: T1, ATP-dependent translocase ABCB1; assay: Inhibition of P-glycoprotein-mediated Rhodamine-123 efflux in human K562 cells assessed as Rhodamine-123 accumulation at 1 uM preincubated for 15 mins followed by Rhodamine-123 addition measured after 30 mins by flow cytometry; assay type: cell-based; settings: k562, 0.5 h
[7] = biological target: T1, ATP-dependent translocase ABCB1; assay: Inhibition of P-glycoprotein (unknown origin) in MDCK-MDR1 assessed as inhibtion of calcein-AM transport incubated for 30 mins by fluorescence assay; assay type: cell-based
[8] = biological target: T1, ATP-dependent translocase ABCB1; assay: Inhibition of P-glycoprotein (unknown origin) in MDCK-MDR1 assessed as reduction of ATP consumption pre-incubated for 2 hrs followed by substrate addition shaken for 5 mins by luminescence assay; assay type: cell-based; settings: mdck-mdr1, 5 min
[9] = biological target: T2, Broad substrate specificity ATP-binding cassette transporter ABCG2 (Homo sapiens, UniProt Q9UNQ0); assay: Inhibition of BCRP (unknown origin) in MDCK-BCRP assessed as inhibtion of hoechst 33342 transport incubated for 30 mins by fluorescence assay
T2 sequence (Q9UNQ0 whole entry): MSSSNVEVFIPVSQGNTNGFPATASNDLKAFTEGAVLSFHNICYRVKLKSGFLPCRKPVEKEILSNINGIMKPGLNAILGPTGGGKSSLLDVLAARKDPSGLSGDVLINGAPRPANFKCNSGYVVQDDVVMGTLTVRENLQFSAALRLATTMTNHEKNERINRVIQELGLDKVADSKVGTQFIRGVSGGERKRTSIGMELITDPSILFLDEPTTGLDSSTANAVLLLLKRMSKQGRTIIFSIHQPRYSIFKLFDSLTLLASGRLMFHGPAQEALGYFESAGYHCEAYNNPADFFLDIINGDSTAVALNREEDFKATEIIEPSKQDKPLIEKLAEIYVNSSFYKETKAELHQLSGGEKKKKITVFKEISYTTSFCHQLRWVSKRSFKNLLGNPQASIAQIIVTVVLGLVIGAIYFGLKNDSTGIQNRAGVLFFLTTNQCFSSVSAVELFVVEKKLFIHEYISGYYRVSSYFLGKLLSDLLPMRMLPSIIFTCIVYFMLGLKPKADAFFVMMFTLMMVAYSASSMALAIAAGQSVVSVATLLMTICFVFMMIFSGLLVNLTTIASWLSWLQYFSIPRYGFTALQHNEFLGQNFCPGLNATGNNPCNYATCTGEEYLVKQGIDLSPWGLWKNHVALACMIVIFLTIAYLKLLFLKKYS

[10] = biological target: T1, ATP-dependent translocase ABCB1; assay: Inhibition of P-glycoprotein-mediated Rhodamine-123 efflux in human K562/DOX cells assessed as […] at 1 uM […] by flow cytometry relative to control; assay type: cell-based; parameters: scale not given: the % may be the effect or the level left; settings: 0.5 h
How it was run: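 K562/DOX cells were loaded with 5 µM rhodamine-123 for 30 min. They were then washed and held 10 min in rhodamine-free medium, with or without modulator at 1.0 µM. Verapamil at 3.0 µM was the reference. Flow cytometry median fluorescence after efflux was divided by that after uptake and expressed as a percentage. Mean ± SE of three independent experiments.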

Row | Structure (SMILES) | half-life at 1 µM [1] | half-life at 1 µM [2] | Stability [3] | IC50 [4] | Alpha max [5] | inhibition (INH) [6] | EC50 [7] | inhibition (INH) [8] | EC50 [9] | Activity [10]
1 | COc1cc(/C=C/C(=O)OCCCCCN(C)CCCCCOC(=O)c2cc(OC)c(OC)c(OC)c2)cc(OC)c1OC | > 4 h | > 4 h |  |  |  |  |  |  |  | 
2 | COc1cc(/C=C/C(=O)OCCCN(C)CCCCCOC(=O)c2cc(OC)c(OC)c(OC)c2)cc(OC)c1OC | > 4 h | 0.683 h | Unstable |  |  |  |  |  |  | 
3 | COc1cc(/C=C/C(=O)OCCCCCN(C)CCCOC(=O)c2cc(OC)c(OC)c(OC)c2)cc(OC)c1OC | > 4 h | > 4 h |  |  |  |  |  |  |  | 
4 | CCOC(=O)C(C)c1cccc(C(=O)c2ccccc2)c1 (stereo not given) |  | 1.78 h |  |  |  |  |  |  |  | 
5 | COc1cc(/C=C/C(=O)OCCN(C)CCCCCCCOC(=O)c2cc(OC)c(OC)c(OC)c2)cc(OC)c1OC | > 4 h | > 4 h |  | 0.07 µM | 0.79 |  |  |  |  | 
6 | COc1cc(/C=C/C(=O)OCCCCCCCN(C)CCOC(=O)c2c3ccccc3cc3ccccc23)cc(OC)c1OC | > 4 h | > 4 h |  | 0.02 µM | 0.98 |  |  |  |  | 
7 | COc1cc(/C=C/C(=O)OCCCCCCN(C)CCCOC(=O)c2cc(OC)c(OC)c(OC)c2)cc(OC)c1OC | > 4 h | > 4 h |  | 0.24 µM | 0.9 |  |  |  |  | 
8 | COc1cc(/C=C/C(=O)OCCN(C)CCCCCCCCOC(=O)c2c3ccccc3cc3ccccc23)cc(OC)c1OC | > 4 h | > 4 h |  | 0.04 µM | 0.96 | Not Active | 0.92 µM | Not Active | 5.1 µM | 
9 | COc1cc(/C=C/C(=O)OCCCCCCN(C)CCCCOC(=O)c2cc(OC)c(OC)c(OC)c2)cc(OC)c1OC | > 4 h | > 4 h |  | 0.01 µM | 0.99 | Not Active | 0.2 µM | Active | 16 µM | 
10 | COc1cc(/C=C/C(=O)OCCN(C)CCCCCCCCOC(=O)c2cc(OC)c(OC)c(OC)c2)cc(OC)c1OC | > 4 h | > 4 h |  | 0.04 µM | 0.91 | Not Active | 0.22 µM | Not Active | 4.5 µM | 
11 | COc1cc(/C=C/C(=O)OCCCN(C)CCCCCCCOC(=O)c2c3ccccc3cc3ccccc23)cc(OC)c1OC | > 4 h | > 4 h |  | 0.04 µM | 0.88 | Not Active | 0.26 µM | Not Active | 3 µM | 84.7%
12 | COc1cc(/C=C/C(=O)OCCCCCN(C)CCCCOC(=O)c2cc(OC)c(OC)c(OC)c2)cc(OC)c1OC | > 4 h | > 4 h |  | 0.1 µM | 0.94 |  |  |  |  | 
13 | COc1cc(/C=C/C(=O)OCCCCN(C)CCCCCCOC(=O)c2cc(OC)c(OC)c(OC)c2)cc(OC)c1OC | > 4 h | 2.05 h | Unstable | 0.07 µM | 0.99 |  |  |  |  | 
14 | COc1cc(/C=C/C(=O)OCCCN(C)CCCCCCOC(=O)c2cc(OC)c(OC)c(OC)c2)cc(OC)c1OC | > 4 h | 0.65 h | Unstable | 0.39 µM | 0.99 |  |  |  |  | 
15 | COc1cc(/C=C/C(=O)OCCCCCCN(C)CCCOC(=O)c2c3ccccc3cc3ccccc23)cc(OC)c1OC | > 4 h | > 4 h |  | 0.03 µM | 0.99 |  |  |  |  | 
16 | COc1cc(/C=C/C(=O)OCCN(C)CCCCCCOC(=O)c2cc(OC)c(OC)c(OC)c2)cc(OC)c1OC | > 4 h | > 4 h |  | 0.46 µM | 0.91 |  |  |  |  | 
17 | COc1cc(/C=C/C(=O)OCCCCCCCCN(C)CCOC(=O)c2cc(OC)c(OC)c(OC)c2)cc(OC)c1OC | > 4 h | > 4 h |  | 0.02 µM | 0.93 | Not Active | 0.3 µM | Not Active | 3.8 µM | 
18 | COc1cc(/C=C/C(=O)OCCCCN(C)CCCCCOC(=O)c2c3ccccc3cc3ccccc23)cc(OC)c1OC | > 4 h | > 4 h |  | 0.04 µM | 0.94 |  |  |  |  | 
19 | COc1cc(/C=C/C(=O)OCCCN(C)CCCCCCOC(=O)c2c3ccccc3cc3ccccc23)cc(OC)c1OC | > 4 h | > 4 h |  | 0.04 µM | 0.92 |  |  |  |  | 
20 | COc1cc(/C=C/C(=O)OCCCN(C)CCCCCCCOC(=O)c2cc(OC)c(OC)c(OC)c2)cc(OC)c1OC | > 4 h | 0.75 h | Unstable | 0.08 µM | 0.97 |  |  |  |  | 
21 | COc1cc(/C=C/C(=O)OCCCCCN(C)CCCCOC(=O)c2c3ccccc3cc3ccccc23)cc(OC)c1OC | > 4 h | > 4 h |  | 0.03 µM | 0.99 |  |  |  |  | 
22 | COc1cc(/C=C/C(=O)OCCCCCCN(C)CCOC(=O)c2cc(OC)c(OC)c(OC)c2)cc(OC)c1OC | > 4 h | > 4 h |  | 0.19 µM | 0.77 |  |  |  |  | 
23 | COc1cc(/C=C/C(=O)OCCCCN(C)CCCCCCOC(=O)c2c3ccccc3cc3ccccc23)cc(OC)c1OC | > 4 h | > 4 h |  | 0.01 µM | 0.95 | Not Active | 0.85 µM | Active | 3.3 µM | 64.6%
24 | COc1cc(/C=C/C(=O)OCCCCCCN(C)CCOC(=O)c2c3ccccc3cc3ccccc23)cc(OC)c1OC | > 4 h | > 4 h |  | 0.04 µM | 0.94 |  |  |  |  | 
25 | COc1cc(/C=C/C(=O)OCCCCCCCN(C)CCOC(=O)c2cc(OC)c(OC)c(OC)c2)cc(OC)c1OC | > 4 h | > 4 h |  | 0.04 µM | 0.99 |  |  |  |  | 
26 | COc1cc(/C=C/C(=O)OCCN(C)CCCCCCCOC(=O)c2c3ccccc3cc3ccccc23)cc(OC)c1OC | > 4 h | > 4 h |  | 0.17 µM | 0.88 |  |  |  |  | 
27 | COc1cc(/C=C/C(=O)OCCN(C)CCCCCCOC(=O)c2c3ccccc3cc3ccccc23)cc(OC)c1OC | > 4 h | > 4 h |  | 0.2 µM | 0.79 |  |  |  |  | 
28 | COc1cc(/C=C/C(=O)OCCCCCCCN(C)CCCOC(=O)c2c3ccccc3cc3ccccc23)cc(OC)c1OC | > 4 h | > 4 h |  | 0.01 µM | 0.93 | Not Active | 0.23 µM | Not Active | 3.9 µM | 
29 | COc1cc(/C=C/C(=O)OCCCCN(C)CCCCCOC(=O)c2cc(OC)c(OC)c(OC)c2)cc(OC)c1OC | > 4 h | > 4 h | Stable | 0.27 µM | 0.99 |  |  |  |  | 
30 | COc1cc(/C=C/C(=O)OCCCCCCCCN(C)CCOC(=O)c2c3ccccc3cc3ccccc23)cc(OC)c1OC | > 4 h | > 4 h |  | 0.05 µM | 0.99 | Not Active | 0.34 µM | Not Active | 5.4 µM | 

Source: ChEMBL document CHEMBL4393665 (Eur J Med Chem, 2019)
